From PubChem
Many of the other results were omitted from the sample, so hits are more common in it than they were.
Xi reactivation: reactivates the inactive X chromosome in mouse fibroblasts; XiGFP mouse fibroblasts, % GFP-positive cells imaging, 3 d; cells co-treated with 5-aza-dC sensitizer; scaled so ellipticine positive control = 100%; activation, % at 7.58 µM; hit rate 0.055% among 360,000; AID 743238;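 active means mean normalized replicate activation at least 10% and every replicate at or above 10%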;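 further: 0% = median of on-plate neutral control wells and 100% = ellipticine 6 µM median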
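material = 68-5-11 XiGFP fibroblast line | medium = DMEM plus 5-aza-dC sensitizer | schedule = 3 days compound exposure | benchmarks = positive control ellipticine, 6 µM final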
Myeloid diff MLP: myeloid differentiation induction | ER-HoxA9 myeloid progenitors, lysozyme-GFP differentiation, flow cytometry | calls only at 10 µM | hit rate 1% among 360,000 | AID 624256;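 active means normalized GFP-positive differentiation at or above the plate's own cutoff, the solvent-only control mean plus 3 SD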;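 further: cells exposed to compound for four days before flow analysis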
ABCB6 inh 2: blocks the human ABCB6 transporter. fluorescence ratio to DMSO, % at 10 µM. hit rate 0.19% among 360,000. K562-ABCB6 porphyrin accumulation, flow cytometry, 1 h; stronger effect = lower value. AID 602162. Q9NP58;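 active means fluorescence ratio to DMSO below 75%, the collection mean minus 3 SD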;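 further: signal is porphyrin accumulated inside mitochondria; 100% equals median channel fluorescence of DMSO control wells; lower ratio means ABCB6 inhibition with less porphyrin fluorescence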
* hit, by the source's call; i = inactive; ? = inconclusive; . = not tested or not shown; + = active, no number.

SMILES	Xi reactivation	Myeloid diff MLP	ABCB6 inh 2
Cc1ccc(C(=O)NCCn2c(N)c(C#N)c3nc4ccccc4nc32)cc1	0.1	+	105.0
C[C@H](CO)N1C[C@H](C)[C@H](CN(C)C(=O)Nc2ccc(F)cc2)Oc2ncc(/C=C/c3ccccc3)cc2C1=O	0.7	.	.
O=C(CSc1nnc2scc(-c3ccccc3)n12)Nc1ccc2c(c1)OCCO2	.	i	92.0
CC(=O)COc1ccc2c(c1C)O/C(=C\c1ccco1)C2=O	0.2	+	184.0
Cn1nnnc1Sc1ncnc2scc(-c3cccc4c3sc3ccccc34)c12	-0.1	+	96.0
C=CCn1nnnc1SCC(=O)Nc1ccc(C(=O)OC)cc1	-0.2	i	106.0
CCOC(=O)CC(=O)CSc1nc(-c2ccccc2)cc(-c2ccccc2)c1C#N	9.6	+	100.0
O=[N+]([O-])c1cc([N+](=O)[O-])c2nonc2c1Nc1ccc(O)cc1	0.0	i	101.0
O=C1N[C@H](Cc2ccccc2)COCc2cn(nn2)CC[C@H]1Cc1cccc(Cl)c1	0.1	.	.
CN1C(=S)N(c2cccnc2)C(=O)/C1=C\c1ccc(C(C)(C)C)cc1	0.2	i	91.0
COc1ccc(S(=O)(=O)N(C)C[C@H]2Oc3ccc(NC(=O)Cc4ccccc4)cc3CC(=O)N([C@H](C)CO)C[C@@H]2C)cc1	0.1	.	.
CCCOc1ccc(N)cc1N	.	+	144.0
Cn1c(N)c(C(=O)COC(=O)CCc2ccccc2)c(=O)n(C)c1=O	0.0	+	469.0
O=C(/C=C/c1ccc([N+](=O)[O-])s1)N1CCCC1	0.5	+	98.0
COc1ccc(CCNc2nc(C)c(C(C)=O)s2)cc1OC	.	i	102.0
COC(=O)c1ccc(C)c(NC(=O)Cc2coc3cc(OC)ccc23)c1	.	+	102.0
Cc1ccc2nc(/C(C#N)=C/c3ccc(O)c(O)c3)[nH]c2c1	0.9	+	139.0
CC(C)OC(=O)CC(=O)CSc1nc(-c2ccc(F)cc2)cc(-c2ccccc2)c1C#N	?	i	105.0
CC(C)NC(=O)N(C)C[C@H]1OCCCC[C@@H](C)Oc2ccc(NC(=O)c3ccccc3)cc2C(=O)N([C@@H](C)CO)C[C@@H]1C	-1.1	.	.
CO[C@@H]1CN(C)C(=O)c2ccc(NC(C)=O)cc2OC[C@@H](C)N(C(=O)C2CCCCC2)C[C@H]1C	0.3	.	.
COc1ccc(OCC(=O)NC(=S)Nc2ccc3c4c(cccc24)CC3)cc1	0.0	i	100.0
Cc1ccccc1-c1nc(-c2ccc(NC(=O)c3ccc4c(c3)OCO4)cc2)no1	.	+	93.0
C[C@H](CO)N1C[C@H](C)[C@@H](CN(C)C(=O)N[C@H](C)c2ccccc2)OCc2ccccc2-c2ccccc2C1=O	0.9	.	.
CC(C)NC(=O)N1[C@H](CO)[C@@H](c2ccccc2)C12CN(C(=O)CN(C)C)C2	-0.1	.	.
CCC(=O)Nc1ccc2c(c1)C(=O)N(C)C[C@H](OC)[C@@H](C)CN(C(=O)COC)[C@H](C)CO2	-0.5	.	.
SMILES	Xi reactivation	Myeloid diff MLP	ABCB6 inh 2
CCCN1[C@@H]2c3cccc(=O)n3C[C@H]1[C@H](CO)[C@H]2C(=O)N[C@H](C)c1ccccc1	0.0	.	.
COC(=O)C[C@H]1C[C@@H]2c3cc(NC(=O)NC4CCCC4)ccc3O[C@@H]2[C@H](CO)O1	0.4	.	.
O=C(NCc1ccco1)C1CCN(C(=O)c2ccc(Cl)cc2Cl)CC1	0.1	+	102.0
COc1ccc(CNC(=O)CSc2nc(-c3ccccc3)cc(-c3cccs3)c2C#N)cc1	.	i	101.0
O=C(NCc1cc(C(F)(F)F)ccc1Cl)c1cccc2c1C(=O)c1ccc(N3CCC(Cc4ccccc4)CC3)cc1S2(=O)=O	.	+	174.0
COCCNC(=O)c1oc2ccc3c(c2c1C)C(O)CC(C)(C)O3 (stereo not given)	0.2	i	99.0
CCCOc1cc(N)ccc1C(=O)OCCN(CC)CC	-0.1	i	100.0
CCCN1CCC(=O)N([C@H](CSc2ccccc2)Cc2ccccc2)CC1	-0.1	i	104.0
COc1ccc(NC(=O)CC(C)C)c([N+](=O)[O-])c1	0.0	i	101.0
COc1cc(C)ccc1S(=O)(=O)NC(=O)C1(C)CCN1C(=O)Cc1ccccc1Cl (stereo not given)	-0.1	i	87.0
O=C(C[C@@H]1CC[C@@H](NC(=O)Nc2ccc(F)cc2)[C@H](CO)O1)NCc1ccccn1	0.4	.	.
COc1ccc(-c2nc3ccccc3c(=O)n2N)cc1	.	i	98.0
COc1ccc2c3c([nH]c2c1)[C@@H](CO)N(C(=O)Nc1ccccc1F)CC31CN(C(=O)C2CC2)C1	0.2	.	.
Oc1c(C=Nc2ccccc2)sc(=S)n1Cc1ccccc1	0.0	+	110.0
CCC(=O)OCCNc1cc(Sc2nc3ccccc3[nH]2)c2nonc2c1[N+](=O)[O-]	16.2*	?	100.0
Cc1c(C(=O)Nc2nccs2)oc2ccc(F)cc12	0.0	i	96.0
CCN1/C(=C/C=C/c2oc3ccc(-c4ccccc4)cc3[n+]2CC)Oc2ccc(-c3ccccc3)cc21	102.6*	?	.
CSc1nc2nc(C)c(C/C=C/c3ccccc3)c(=O)n2[nH]1	0.0	i	103.0
CCCN1CCc2c(sc(NC(=O)CCS(=O)(=O)c3ccccc3)c2C(=O)OC)C1	0.0	i	101.0
O=C1NC2(CCCCC2)C(=O)N1/N=C/c1ccccc1Br	0.0	i	95.0
O=[N+]([O-])c1ccc(N=Nc2c(O)[nH]c3ccc(F)cc23)cc1	0.3	i	103.0
CCOC(=O)c1c(C)n(C)c2ccc(OCC(O)CN3C(=O)c4ccccc4S3(=O)=O)cc12 (stereo not given)	.	i	35.0*
COc1ccc(-c2csc3ncnc(Sc4nnnn4C)c23)cc1	0.1	+	94.0
O=C(Nc1ccc(Cl)cc1F)C1CCCN(C2=NS(=O)(=O)c3ccccc32)C1 (stereo not given)	0.3	i	106.0
CO[C@H](CN(C)C(=O)c1cnccn1)[C@@H](C)CN([C@H](C)CO)S(=O)(=O)c1ccc(C)cc1	-0.1	.	.
SMILES	Xi reactivation	Myeloid diff MLP	ABCB6 inh 2
Cc1ccc(-c2ccc(C3[C@H]4CNC[C@@H]3N4S(=O)(=O)c3cn(C)cn3)cc2)cc1 (stereo not given in full)	0.0	.	.
C[C@@H]1CN([C@H](C)CO)C(=O)c2cc(N(C)C)ccc2O[C@@H](C)CCCCO[C@H]1CN(C)C(=O)c1ccccc1	0.1	.	.
CCCCCCCC(=O)NNC(=O)c1c(O)c2ccccc2n(CC)c1=O	0.1	+	112.0
COc1ccc(Cn2nnnc2C(c2cccs2)N2CCN(c3ccccc3)CC2)cc1 (stereo not given)	.	i	98.0
CC(=O)Nc1cccc(/C(C)=N/NC(=O)c2cccc(S(=O)(=O)N3CCCC3)c2)c1	0.0	i	72.0*
Cc1ccc(C(=O)c2oc3ccccc3c2NC(=O)c2cc(-c3cc(C)ccc3O)n[nH]2)cc1	9.3	i	96.0
CCOC(=O)N1CCN(S(=O)(=O)c2c(C(=O)N3CCCCC3)c(C)n(C)c2C)CC1	0.2	+	96.0
